What was measured:
Lung [1] = test: Drug concentration in male Lister Hooded pigmented rat lung assessed as radioactivity per gram of tissue at 20 mg/kg administered as single dose via gastric gavage measured after 168 hrs by autoradiographic analysis; assay type: ADME, organism-based; design: dose 20 mg/kg, dosed compound name [14C]Sunitinib; details: in vivo, po
[2] = Drug concentration in male albino rat lymph node assessed as radioactivity per gram of tissue at 20 mg/kg administered as single dose via gastric gavage measured after 3 hrs by autoradiographic analysis; assay type: ADME, organism-based; design: dose 20 mg/kg, dosed compound name [14C]Sunitinib; details: in vivo, po
Zone of skin = test: Drug concentration in female Lister Hooded pigmented rat abdomen skin assessed as radioactivity per gram of tissue at 20 mg/kg administered as single dose via gastric gavage measured after 168 hrs by autoradiographic analysis; assay type: ADME, organism-based; design: dose 20 mg/kg, dosed compound name [14C]Sunitinib; details: in vivo, po
How it was run: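 Pigmented Lister Hooded rats, 7-8 weeks old, received [14C]sunitinib L-malate by gavage at 20 mg/kg (15 mg freebase/kg, 100 µCi/kg). One rat per sex was killed by CO2 at each of 24, 72, 168 and 336 h. Carcasses were frozen in solid CO2/hexane and cut into 30 µm sagittal sections, then freeze-dried. Tissue radioactivity was quantified by whole-body autoradiography calibrated against standards by regression (LOQ 0.04–0.06 µg eq/g).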

Pancreas = test: Drug concentration in male Lister Hooded pigmented rat pancreas assessed as radioactivity per gram of tissue at 20 mg/kg administered as single dose via gastric gavage measured after 24 hrs by autoradiographic analysis; assay type: ADME, organism-based; design: dose 20 mg/kg, dosed compound name [14C]Sunitinib; details: in vivo, po
Cynomolgus monkey [3] = test: Total drug recovery in male cynomolgus monkey at 6 mg/kg, po administered as single dose during 0 to 336 hrs by liquid scintillation counting; assay type: ADME, organism-based, Macaca fascicularis; design: dose 6 mg/kg, dosed compound name [14C]Sunitinib, route oral; details: in vivo
[4] = Drug concentration in male albino rat pituitary gland assessed as radioactivity per gram of tissue at 20 mg/kg administered as single dose via gastric gavage measured after 168 hrs by autoradiographic analysis; assay type: ADME, organism-based; design: dose 20 mg/kg, dosed compound name [14C]Sunitinib; details: in vivo, po
Blood [5] = test: Drug concentration in female albino rat blood assessed as radioactivity per gram of tissue at 20 mg/kg administered as single dose via gastric gavage measured after 3 hrs by autoradiographic analysis; assay type: ADME, organism-based; design: dose 20 mg/kg, dosed compound name [14C]Sunitinib; details: in vivo, po
How it was run: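 Sprague Dawley (albino) rats, ca 7-8 weeks old, received a single gastric-gavage dose of [14C]sunitinib L-malate at 20 mg/kg (15 mg freebase/kg, 100 µCi/kg). One animal per sex killed by CO2 at 3, 6, 24, 72 and 168 h, then frozen in CO2/hexane. 30 µm sagittal sections were cut and freeze-dried. Radioactivity per gram quantified by whole-body autoradiography using regression against standards. LOQ 0.04–0.06 µg freebase equiv/g.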

Stomach = test: Drug concentration in male albino rat stomach assessed as radioactivity per gram of tissue at 20 mg/kg administered as single dose via gastric gavage measured after 3 hrs by autoradiographic analysis; assay type: ADME, organism-based; design: dose 20 mg/kg, dosed compound name [14C]Sunitinib; details: in vivo, po
[6] = Drug concentration in male albino rat testis assessed as radioactivity per gram of tissue at 20 mg/kg administered as single dose via gastric gavage measured after 24 hrs by autoradiographic analysis; assay type: ADME, organism-based; design: dose 20 mg/kg, dosed compound name [14C]Sunitinib; details: in vivo, po
Blood [7] = test: Drug concentration in female Lister Hooded pigmented rat blood assessed as radioactivity per gram of tissue at 20 mg/kg administered as single dose via gastric gavage measured after 24 hrs by autoradiographic analysis; assay type: ADME, organism-based; design: dose 20 mg/kg, dosed compound name [14C]Sunitinib; details: in vivo, po
How it was run: (§1)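 Lister Hooded (pigmented) rats, ca 7-8 weeks old, acclimated 7 days, given [14C]sunitinib L-malate by gastric gavage at 20 mg/kg (15 mg freebase/kg, 100 µCi/kg). One male and one female killed by CO2 at 24, 72, 168 and 336 h. Carcasses frozen in solid CO2/hexane and embedded in frozen cellulose. 30 µm sagittal cryosections were freeze-dried. Tissue radioactivity measured by quantitative whole-body autoradiography against calibration standards, with background subtracted.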

[8] = Drug concentration in female Lister Hooded pigmented rat skeletal muscle assessed as radioactivity per gram of tissue at 20 mg/kg administered as single dose via gastric gavage measured after 24 hrs by autoradiographic analysis; assay type: ADME, organism-based; design: dose 20 mg/kg, dosed compound name [14C]Sunitinib; details: in vivo, po; how it was run: as §1
Liver = test: Drug concentration in male albino rat liver assessed as radioactivity per gram of tissue at 20 mg/kg administered as single dose via gastric gavage measured after 24 hrs by autoradiographic analysis; assay type: ADME, organism-based; design: dose 20 mg/kg, dosed compound name [14C]Sunitinib; details: in vivo, po
Cynomolgus monkey [9] = test: Drug recovery in cage residue of male cynomolgus monkey at 6 mg/kg, po administered as single dose during 0 to 336 hrs by liquid scintillation counting; assay type: ADME, organism-based, Macaca fascicularis; design: dose 6 mg/kg, dosed compound name [14C]Sunitinib, route oral; details: in vivo
Lung [10] = test: Drug concentration in female albino rat lung assessed as radioactivity per gram of tissue at 20 mg/kg administered as single dose via gastric gavage measured after 3 hrs by autoradiographic analysis; assay type: ADME, organism-based; design: dose 20 mg/kg, dosed compound name [14C]Sunitinib; details: in vivo, po
How it was run: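 Sprague Dawley albino rats, ca 7-8 weeks old, dosed once by gastric gavage with [14C]sunitinib L-malate (15 mg freebase/kg, 100 µCi/kg). One male and one female killed by CO2 at 3, 6, 24, 72 and 168 h. Carcasses frozen in solid CO2/hexane, embedded and cut into 30 µm sagittal sections, then freeze-dried. Radioactivity quantified by whole-body autoradiography against standards by regression, background subtracted.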

Radiolabel recovery (Lung [1]): 0.06 ugequiv
Radiolabel recovery [2]: 8.86 ugequiv
Radiolabel recovery (Zone of skin): 0.17 ugequiv
Radiolabel recovery (Pancreas): 1.23 ugequiv
Radiolabel recovery (Cynomolgus monkey [3]): 94.1%
Radiolabel recovery [4]: 0.76 ugequiv
Radiolabel recovery (Blood [5]): 1.66 ugequiv
Radiolabel recovery (Stomach): 10.15 ugequiv
Radiolabel recovery [6]: 2.8 ugequiv
Radiolabel recovery (Blood [7]): 0.14 ugequiv
Radiolabel recovery [8]: 0.25 ugequiv
Radiolabel recovery (Liver): 1.7 ugequiv
Radiolabel recovery (Cynomolgus monkey [9]): 1.9%
Radiolabel recovery (Lung [10]): 28.98 ugequiv
Compound: CCN(CC)CCNC(=O)c1c(C)[nH]c(/[14CH]=C2\C(=O)Nc3ccc(F)cc32)c1C.O=C(O)C[C@H](O)C(=O)O

From ChEMBL document CHEMBL3525900, “Pharmacokinetics, distribution, and metabolism of [14C]sunitinib in rats, monkeys, and humans” (Drug Metab Dispos, 2012)
